# High-throughput results from PubChem BioAssay.
# An excerpt weighted towards active compounds, which were near 1.8% of everything screened.
# HKDC1 inhibitor: HKDC1 (human) hexokinase inhibition; Q2TB90; recombinant HKDC1, G6PDH/diaphorase resazurin coupled fluorescence; inhibition, % at 20 µM; hit rate 0.16% among 340,000; AID 493160;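 active = inhibition above about 35% when tested at 20 µM, limit read from the data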;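 note: plate controls were DMSO wells with enzyme for no effect and DMSO wells lacking enzyme for full effect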
#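 Assay system: recombinant HKDC1 hexokinase; detection: coupled resazurin fluorescence, excitation 525 nm, emission 613 nm; benchmarks: DMSO-plus-enzyme-mix negative control, buffer-substituted positive control; compound dosing: single 20 µM dose; schedule: 90 min at room temperature in dark; also added: glucose plus 1 mM ATP as hexokinase substrates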
# ATG4B inh: inhibitors of human ATG4B cysteine protease. ATG4B cleavage of LC3-PLA2, NBD-HPC fluorescence, 1 h. inhibition, % at 8.33 µM. hit rate 0.51% among 340,000. Q9Y4P1; in the data active = inhibition above about 40%
# Target sequence (Q9Y4P1 whole entry, looked up): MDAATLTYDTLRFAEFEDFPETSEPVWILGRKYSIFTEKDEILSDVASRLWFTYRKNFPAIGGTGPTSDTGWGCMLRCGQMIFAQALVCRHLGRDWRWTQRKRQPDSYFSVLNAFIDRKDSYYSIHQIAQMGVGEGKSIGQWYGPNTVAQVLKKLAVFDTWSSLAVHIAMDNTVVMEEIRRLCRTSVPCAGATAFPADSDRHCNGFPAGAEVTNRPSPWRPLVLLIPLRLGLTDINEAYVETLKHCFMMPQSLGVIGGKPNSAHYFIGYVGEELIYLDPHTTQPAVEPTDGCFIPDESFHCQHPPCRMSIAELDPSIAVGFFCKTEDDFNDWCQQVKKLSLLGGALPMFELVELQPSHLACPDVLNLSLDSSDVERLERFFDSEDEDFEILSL
# LANA-H2A inh: blocks KSHV LANA binding to histone H2A/H2B | cell-free LANA-H2A/H2B peptide, fluorescence polarization | hit rate 0.6% among 320,000 | AID 2629 | inhibition, % (concentration not given with the values) | Q9QR71; in the data active = inhibition mostly above about 10%, no sharp cut-off; inactive = mostly below about 6.7%
# AI-2 QS mod: modulators of Vibrio harveyi AI-2 quorum sensing system. Vibrio harveyi JMH597 AI-2 luminescence/OD600 ratio, 9 h; stronger effect = lower value; strain lacks LuxN and CqsS sensors; 0 = neutral-control median. activity change, % at 7.5 µM. hit rate 0.4% among 300,000; in the data active = activity change below about -75%, passing the limit was not always enough;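 note: luminescence divided by OD600 gain over 9 h not by final OD600 alone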
# HDAC3 inh: blocks human histone deacetylase 3; O15379; recombinant HDAC3, fluorogenic peptide/trypsin coupled, fluorescence; inhibition, % at 8.3 µM; hit rate 0.15% among 320,000; AID 2718; in the data active = inhibition above about 26%, passing the limit was not always enough
# Bfl-1 A1 inh: inhibitors of the anti-apoptotic protein A1, read as caspase activation; hit rate 0.066% among 330,000; AID 2462; MEF A1-2A-BIM cells, Caspase-Glo 3/7 luminescence, 3 h; percent of clofoctol response, vehicle zero; caspase activation, % (no concentration beside the values);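 active = over half of replicate activation scores above 10%, or exactly half above 10 with the replicate mean above 10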
# ATG4B conf: ATG4B (human) inhibition, single-dose confirmed; shares compounds with ATG4B inh; ATG4B protease fluorescent substrate cleavage assay; inhibition, % at 8.33 µM; hit rate 92% among 320; in the data active = inhibition above about 39%
# PLA2 ctr: PLA2 (human) inhibition in ATG4B counter-screen. inhibition, % at 8.33 µM. shares compounds with ATG4B inh. AID 588402. purified PLA2, NBD-C6-HPC fluorescence, 45 min. hit rate 66% among 1,600; in the data active = inhibition above about 50%
# Target sequence (P04054 whole entry, looked up): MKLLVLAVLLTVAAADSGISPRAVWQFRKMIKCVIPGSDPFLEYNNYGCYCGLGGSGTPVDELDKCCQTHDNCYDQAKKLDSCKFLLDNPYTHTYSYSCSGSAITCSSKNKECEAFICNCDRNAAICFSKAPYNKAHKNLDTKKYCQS
# * hit, by the source's call; ? = inconclusive; nt = no result given.
SMILES,HKDC1 inhibitor,ATG4B inh,LANA-H2A inh,AI-2 QS mod,HDAC3 inh,Bfl-1 A1 inh,PLA2 ctr,others
CCN1CCN(c2nc3c(C)cccn3c(=O)c2/C=C(\C#N)S(=O)(=O)c2ccc(C)cc2)CC1,0,67*,4,15,7,0,68*,
Cc1cccc(C)c1OCc1cc(C(=O)N2CCN(c3ccccn3)CC2)no1,-1,57*,-10,9,1,1,53*,
CCn1cc(C(=O)OCC(=O)c2cc(C)n(-c3ccc(OC(F)F)cc3)c2C)c(=O)c2ccc(C)nc21,-6,72*,-3,20,4,0,74*,
CCOc1cc(/C=C2\CCC/C(=C\c3cc(Cl)c(O)c(OCC)c3)C2=O)cc(Cl)c1O,11,44*,-5,15,-3,-1,51*,
CCCCCCOc1ccc(N2C(=O)CC(S/C(N)=N/N=C(\C)c3cccs3)C2=O)cc1 (stereo not given),4,49*,1,16,17,0,5,ATG4B conf=61*
COc1ccc(CNC(=S)NC2CCCCC2)cc1,1,0,0,-67,-1,1,nt,
O=[N+]([O-])c1ccc(O)c(C=Nc2ccc3nc(-c4ccccc4)[nH]c3c2)c1,-5,42*,-2,26,0,-5,37,
FC(F)(F)Sc1ccc(NC(=S)NCc2ccccc2)cc1,0,73*,-4,-12,14,0,82*,
CC(C)(C)c1cc(C(=O)NNc2cc(C(F)(F)F)ccc2Cl)n(Cc2ccccc2)n1,3,43*,1,63,1,0,63*,
COCCN=c1scc(-c2cc(OC)c(OC)c(OC)c2)n1/N=C/c1c(C)[nH]c2ccccc12,-6,43*,-4,-1,7,0,71*,
O=C(NC1CCCCC1)c1ccc(NS(=O)(=O)c2cccc3cccnc23)cc1,-1,1,1,5,-3,3,nt,
CCOC(=O)Oc1ccc2c(=O)c(Oc3cc(C)cc(C)c3)coc2c1,0,12,-2,-44,2,0,nt,
C#CCOCCOCCOCCNc1nc(N2CCN(C(=O)CCCCCCCCCCNC(=O)[C@H](CO)n3cc(CCCSC)nn3)CC2)nc(N2CCN(C(=O)CCCCCCCCCCNC(=O)[C@H](CCCCN)n3cc(CCO)nn3)CC2)n1,-15,-4,-21,nt,20,0,nt,
O=C(CSc1nnc(-c2ccc(Br)o2)n1Cc1ccccc1)c1ccccc1F,2,57*,-1,13,5,0,57*,
O=C(Nc1ccccc1)c1ccc(NC(=O)C2CC2)cc1,-1,-3,3,7,4,1,nt,
C=CCC[C@@H](Cc1ccc(F)cc1)C(=O)OC[C@@H](NC(=O)[C@H](CC=C)CC(=O)N(CCO)Cc1ccccc1)c1ccccc1,2,53*,5,nt,7,2,76*,
O=C(Nc1ccc(O)c2c(=O)cc(-c3ccccc3Cl)oc12)c1ccc(Cl)c(Cl)c1,-10,6,5,9,-3,0,nt,
CC(C)(C)c1[nH]nc2c1C(c1cccnc1)C(C#N)=C(N)O2 (stereo not given),-1,5,3,10,-2,0,nt,
Cc1nc2c(C(=O)NCc3ccccc3Cl)c[nH]n2c(=O)c1Cl,0,49*,-2,4,4,0,46,ATG4B conf=62*
CC1CC(C)CN(C(=O)c2ccc3ccccc3c2)C1 (stereo not given),4,54*,-1,6,2,-1,50*,
COc1cc(C=O)ccc1OCc1ccccc1Br,-10,53*,-2,28,5,-5,52*,
OCCOCCN1CCN(C(=S)Nc2ccccc2)CC1,-2,-5,0,4,4,0,nt,
Cc1ccc(S(=O)(=O)Oc2ccc(C(c3c(C)[nH][nH]c3=O)c3c(C)[nH][nH]c3=O)cc2)cc1,-2,70*,3,-3,12,0,68*,
CC(C)(C)OC(=O)CC[C@@H](C(=O)NCCCCCCCCCCC(=O)N1CCN(C(=O)OC(C)(C)C)CC1)n1cc(CCCCCNC(=O)OC(C)(C)C)nn1,4,-6,-4,nt,-7,0,nt,
CCC(C(=O)O)N1C(=O)/C(=C/C(C)=C/c2ccccc2)SC1=S (stereo not given),6,80*,0,3,nt,1,83*,
SMILES,HKDC1 inhibitor,ATG4B inh,LANA-H2A inh,AI-2 QS mod,HDAC3 inh,Bfl-1 A1 inh,PLA2 ctr,others
Cc1cc(C)nc(SCc2ccc(C(=O)NN=C3C4CC5CC(C4)CC3C5)cc2)n1,17,-9,-4,21,10,1,nt,
COc1ccc(/C=C2\C(=O)NCC(=O)N2Cc2ccccc2)cc1,-10,1,2,30,6,0,nt,
Cc1ccc(/C=c2\sc3nc(-c4ccccc4Br)nn3c2=O)o1,9,48*,4,-5,8,1,-7,
CC(=C\c1ccccc1)/C=C1/SC(=S)N(CCCC(=O)O)C1=O,7,52*,3,69,0,1,9,ATG4B conf=78*
COc1ccc(CCCN2CCC(CN3C(=S)NC[C@@H]3Cc3ccccc3)CC2)cc1OC,-8,-8,nt,nt,nt,nt,nt,
O=C(N/N=C/C=C/c1ccccc1[N+](=O)[O-])c1cc(-c2ccccc2)n[nH]1,-5,47*,-4,28,-14,0,25,
O=C1NC(=Nc2ccccc2)S/C1=C\c1cccn1-c1ccccc1,10,68*,-3,14,-2,-1,59*,
O=C(NC(NC1CCS(=O)(=O)C1)C(=O)c1cccs1)c1ccccc1 (stereo not given),-5,-10,1,19,11,0,nt,
Cc1ccc(S(=O)(=O)Oc2ccc(/C=C3\C(=N)N4N=C(S(C)(=O)=O)SC4=NC3=O)cc2)cc1,15,66*,1,26,3,0,77*,
COc1cc(/C=C2/C(=N)N3C=CSC3=NC2=O)ccc1OCCOc1ccc(NC(C)=O)cc1,1,-5,2,15,-3,0,nt,
COc1ccc(Oc2nc(-c3ccccc3)ncc2C(=O)O)cc1,11,-1,2,6,0,0,nt,
O=C(CN(C(=O)CNS(=O)(=O)c1ccc(F)cc1)C1CCCC1)NCc1ccco1,5,-5,0,10,?,0,nt,
COc1ccccc1-n1cnc2cc(C(=O)N3CCOCC3)ccc21,-4,0,1,1,4,0,nt,
O=C(NCc1cccc(C(F)(F)F)c1)N1CCN(S(=O)(=O)c2ccccc2F)CC1,-4,51*,-2,9,-3,0,46,ATG4B conf=61*
CCOC(=O)C1=C(C)N=c2s/c(=C/c3cccc([N+](=O)[O-])c3O)c(=O)n2C1c1ccccc1 (stereo not given),11,58*,2,13,-2,0,27,
COc1ccc(-n2c(CCc3ccccc3)nnc2SCC(=O)c2ccc(Cl)cc2)cc1,12,13,1,16,7,1,nt,
